Experimental data published in ChEMBL document CHEMBL1165950, “Design and synthesis of new potent anticancer pyrazoles with high FLT3 kinase inhibitory selectivity” (Bioorg Med Chem, 2010).

Legend:
Assay type in all cases: functional
[1] = test system: OVCAR-8; experiment: Cytotoxicity against human OVCAR8 cells assessed as cell growth at 100 nM after 48 hrs by sulforhodamine B assay; conditions: OVCAR-8, 48 h, read-out: Activity
[2] = test system: BT-549; experiment: Cytotoxicity against human BT549 cells assessed as cell growth at 100 nM after 48 hrs by sulforhodamine B assay; conditions: BT-549, 48 h, read-out: Activity
In short: (§1)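 NCI-60 five-dose screen. Cells were grown in RPMI 1640 with 5% FBS and 2 mM L-glutamine, plated at 5000–40,000 cells/well and preincubated for 24 h. Time-zero plates were TCA-fixed. DMSO-solubilized drug was added at five concentrations (10-fold or ½-log serial dilutions) for 48 h at 37 °C, 5% CO2. Cells were TCA-fixed, stained with 0.4% SRB and read at 515 nm. Percent growth used time-zero, control and test absorbances.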

[3] = test system: ACHN; experiment: Cytotoxicity against human ACHN cells assessed as cell growth at 10 uM; conditions: read-out: Activity
In short: (§2)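 Single-dose NCI-60 screen at 10 µM. Cells were grown in RPMI 1640 with 5% FBS and 2 mM L-glutamine, then treated for 48 h at 37 °C. Protein was measured by SRB staining with absorbance at 515 nm. Percentage growth was recorded, and inhibition percentage was calculated as 100 minus growth percentage.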

[4] = test system: TK-10; experiment: Cytotoxicity against human TK10 cells assessed as cell growth at 10 uM; conditions: read-out: Activity
In short: (§3)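 NCI-60 screen: cells grown in RPMI 1640 with 5% FBS and 2 mM L-glutamine, plated at 5000–40,000 cells/well according to doubling time, and preincubated 24 h at 37 °C, 5% CO2. The single 10 µM dose (DMSO stock) was added, then incubated 48 h. Cells were TCA-fixed and stained with 0.4% SRB, read at 515 nm, and growth % calculated against time-zero and control plates.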

[5] = test system: SF-539; experiment: Cytotoxicity against human SF539 cells assessed as cell growth at 1 uM after 48 hrs by sulforhodamine B assay; conditions: SF-539, 48 h, read-out: Activity
[6] = test system: HCT-15; experiment: Cytotoxicity against human HCT15 cells assessed as cell growth at 0.01 uM after 48 hrs by sulforhodamine B assay; conditions: HCT-15, 48 h, read-out: Activity
[7] = test system: CCRF-CEM; experiment: Growth inhibition of human CCRF-CEM cells after 48 hrs by sulforhodamine B assay
In short: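 NCI five-dose SRB assay in RPMI 1640 with 5% FBS and 2 mM L-glutamine. Cells were preincubated 24 h, then exposed 48 h at 37 °C to five concentrations (10-fold or half-log serial dilutions from DMSO stocks). TCA fixation, SRB staining, and absorbance at 515 nm followed. IC50 was taken where [(Ti−Tz)/(C−Tz)]×100 = 50, with Tz as time-zero cell density.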

[8] = test system: SNB-75; experiment: Cytotoxicity against human SNB75 cells assessed as cell growth at 0.01 uM after 48 hrs by sulforhodamine B assay; conditions: SNB-75, 48 h, read-out: Activity
[9] = test system: SK-MEL-5; experiment: Cytotoxicity against human SK-MEL-5 cells assessed as cell growth at 0.01 uM after 48 hrs by sulforhodamine B assay; conditions: SK-MEL-5, 48 h, read-out: Activity
[10] = test system: NCI-H460; experiment: Cytotoxicity against human NCI-H460 cells assessed as cell growth at 0.001 uM after 48 hrs by sulforhodamine B assay; conditions: NCI-H460, 48 h, read-out: Activity
[11] = test system: U-251; experiment: Cytotoxicity against human U251 cells assessed as cell growth at 0.001 uM after 48 hrs by sulforhodamine B assay; conditions: U-251, 48 h, read-out: Activity
[12] = test system: MOLT-4; experiment: Growth inhibition of human MOLT4 cells after 48 hrs by sulforhodamine B assay; conditions: MOLT-4, 48 h
In short: (§4)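 NCI 60-cell screen, five-dose mode. Cells grown in RPMI 1640 with 5% FBS and 2 mM L-glutamine and plated at 5000-40,000 cells/well according to doubling time. After 24 h preincubation, a Tz plate was TCA-fixed. Five concentrations (10-fold or 1/2 log dilutions) were applied for 48 h at 37 °C. SRB staining read at 515 nm. IC50 taken from [(Ti-Tz)/(C-Tz)]×100 = 50.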

[13] = test system: HOP-92; experiment: Growth inhibition of human HOP92 cells after 48 hrs by sulforhodamine B assay; conditions: HOP-92, 48 h; for CC50: read-out: LC50 (the source's name); in short: as §4
[14] = test system: SNB-75; experiment: Growth inhibition of human SNB75 cells after 48 hrs by sulforhodamine B assay; conditions: SNB-75, 48 h; for CC50: read-out: LC50 (the source's name); in short: as §4
[15] = test system: SK-MEL-2; experiment: Growth inhibition of human SK-MEL-2 cells after 48 hrs by sulforhodamine B assay; conditions: SK-MEL-2, 48 h; for CC50: read-out: LC50 (the source's name); in short: as §4
[16] = test system: OVCAR-5; experiment: Growth inhibition of human OVCAR5 cells after 48 hrs by sulforhodamine B assay; conditions: OVCAR-5, 48 h; for CC50: read-out: LC50 (the source's name); in short: as §4
[17] = test system: CCRF-CEM; experiment: Cytotoxicity against human CCRF-CEM cells assessed as cell growth at 100 nM after 48 hrs by sulforhodamine B assay; conditions: read-out: Activity; in short: as §1
[18] = test system: HOP-62; experiment: Cytotoxicity against human HOP62 cells assessed as cell growth at 100 nM after 48 hrs by sulforhodamine B assay; conditions: HOP-62, 48 h, read-out: Activity
[19] = test system: NCI-H23; experiment: Cytotoxicity against human NCI-H23 cells assessed as cell growth at 100 nM after 48 hrs by sulforhodamine B assay; conditions: NCI-H23, 48 h, read-out: Activity
[20] = test system: UO-31; experiment: Growth inhibition of human UO31 cells after 48 hrs by sulforhodamine B assay; conditions: UO-31, 48 h; for CC50: read-out: LC50 (the source's name); in short: as §4
[21] = test system: MOLT-4; experiment: Cytotoxicity against human MOLT4 cells assessed as cell growth at 10 uM; conditions: read-out: Activity; in short: as §3
[22] = test system: SN12C; experiment: Cytotoxicity against human SN12C cells assessed as cell growth at 1 uM after 48 hrs by sulforhodamine B assay; conditions: read-out: Activity
[23] = test system: HT-29; experiment: Cytotoxicity against human HT-29 cells assessed as cell growth at 10 uM; conditions: read-out: Activity; in short: as §2
[24] = test system: MOLT-4; experiment: Cytotoxicity against human MOLT4 cells assessed as cell growth at 10 uM after 48 hrs by sulforhodamine B assay; conditions: MOLT-4, 48 h, read-out: Activity
[25] = test system: NCI-H23; experiment: Cytotoxicity against human NCI-H23 cells assessed as cell growth at 10 uM after 48 hrs by sulforhodamine B assay; conditions: NCI-H23, 48 h, read-out: Activity
[26] = test system: U-251; experiment: Cytotoxicity against human U251 cells assessed as cell growth at 10 uM after 48 hrs by sulforhodamine B assay; conditions: U-251, 48 h, read-out: Activity
[27] = test system: SK-MEL-2; experiment: Cytotoxicity against human SK-MEL-2 cells assessed as cell growth at 10 uM after 48 hrs by sulforhodamine B assay; conditions: SK-MEL-2, 48 h, read-out: Activity
[28] = test system: MDA-MB-231; experiment: Cytotoxicity against human MDA-MB-231 cells assessed as cell growth at 10 uM after 48 hrs by sulforhodamine B assay; conditions: MDA-MB-231, 48 h, read-out: Activity

COc1cc(C)cc(-c2nn(CC#N)cc2-c2ccc(-c3cccc(C(C)=O)c3)nc2)c1
growth at 0.1 µM [1]: 86%
growth at 0.1 µM [2]: 85%
growth at 10 µM [3]: 35.4%
growth at 10 µM [4]: 27.3%
growth at 1 µM [5]: -39%
growth at 0.01 µM [6]: 100%
GI50 [7]: 2.61 µM
LC50 [7]: > 100 µM
TGI [7]: > 100 µM
growth at 0.01 µM [8]: 83%
growth at 0.01 µM [9]: 91%
growth at 0.001 µM [10]: 104%
growth at 0.001 µM [11]: 98%
GI50 [12]: 3.35 µM
LC50 [12]: > 100 µM
TGI [12]: > 100 µM
GI50 [13]: 2.63 µM
TGI [13]: 9.09 µM
CC50 [13]: > 100 µM
GI50 [14]: 1.96 µM
TGI [14]: 6.24 µM
CC50 [14]: > 100 µM
GI50 [15]: 3.73 µM
TGI [15]: 41.3 µM
CC50 [15]: > 100 µM
GI50 [16]: 2.43 µM
TGI [16]: 33.9 µM
CC50 [16]: > 100 µM
growth at 0.1 µM [17]: 77%
growth at 0.1 µM [18]: 82%
growth at 0.1 µM [19]: 88%
GI50 [20]: 3.18 µM
TGI [20]: 58.2 µM
CC50 [20]: > 100 µM
growth at 10 µM [21]: 28.1%
growth at 1 µM [22]: 39%
growth at 10 µM [23]: 3.66%
growth at 10 µM [24]: 14%
growth at 10 µM [25]: -1%
growth at 10 µM [26]: -37%
growth at 10 µM [27]: -14%
growth at 10 µM [28]: 1%

COc1cc(C)cc(-c2c(-c3ccnc(-c4ccc(N(C)C)cc4)c3)cnn2CC#N)c1
growth at 0.1 µM [1]: 11%
growth at 0.1 µM [2]: -18%
growth at 10 µM [3]: 22.1%
growth at 10 µM [4]: 36.6%
growth at 1 µM [5]: 1%
growth at 0.01 µM [6]: 12%
GI50 [7]: 0.237 µM
LC50 [7]: > 100 µM
TGI [7]: > 100 µM
growth at 0.01 µM [8]: 65%
growth at 0.01 µM [9]: 19%
growth at 0.001 µM [10]: 93%
growth at 0.001 µM [11]: 95%
GI50 [12]: 0.271 µM
LC50 [12]: > 100 µM
GI50 [13]: < 0.01 µM
TGI [13]: 0.0553 µM
CC50 [13]: > 100 µM
GI50 [14]: 0.0694 µM
TGI [14]: > 100 µM
CC50 [14]: > 100 µM
GI50 [15]: 0.204 µM
TGI [15]: > 100 µM
CC50 [15]: > 100 µM
GI50 [16]: > 100 µM
TGI [16]: > 100 µM
CC50 [16]: > 100 µM
growth at 0.1 µM [17]: 11%
growth at 0.1 µM [18]: 33%
growth at 0.1 µM [19]: 28%
GI50 [20]: 0.508 µM
TGI [20]: > 100 µM
CC50 [20]: > 100 µM
growth at 10 µM [21]: 9.77%
growth at 1 µM [22]: 18%
growth at 10 µM [23]: -33.3%
growth at 10 µM [24]: 1%
growth at 10 µM [25]: 17%
growth at 10 µM [26]: 6%
growth at 10 µM [27]: 10%
growth at 10 µM [28]: 25%
